PAFAH1B2 inh – PAFAH1B2 (human) inhibition. P68402. recombinant PAFAH1B2, FP-rhodamine activity probe, fluorescence polarization. inhibition, % at 3.39 µM. 340,000 compounds, 1.2% hits;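 active means inhibition above the mean of all tested compounds plus 3 SD, cut at about 24% in these data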
Target sequence (P68402 whole entry, looked up): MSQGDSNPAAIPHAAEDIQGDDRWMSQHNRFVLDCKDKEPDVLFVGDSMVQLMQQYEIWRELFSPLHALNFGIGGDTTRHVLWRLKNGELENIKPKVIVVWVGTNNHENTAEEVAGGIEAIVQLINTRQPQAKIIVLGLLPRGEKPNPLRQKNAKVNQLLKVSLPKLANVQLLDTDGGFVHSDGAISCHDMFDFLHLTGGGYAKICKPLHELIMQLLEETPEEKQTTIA
PAFAH1B3 inh – PAFAH1B3 (human) inhibition; Q15102; recombinant PAFAH1B3, FP-rhodamine probe, fluorescence polarization; inhibition, % at 3.39 µM; 340,000 compounds, 0.28% hits; AID 492972;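 active means inhibition above the screen-wide average of all tested compounds plus 3 SD, cut at about 25% in these data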
Target sequence (Q15102 whole entry, looked up): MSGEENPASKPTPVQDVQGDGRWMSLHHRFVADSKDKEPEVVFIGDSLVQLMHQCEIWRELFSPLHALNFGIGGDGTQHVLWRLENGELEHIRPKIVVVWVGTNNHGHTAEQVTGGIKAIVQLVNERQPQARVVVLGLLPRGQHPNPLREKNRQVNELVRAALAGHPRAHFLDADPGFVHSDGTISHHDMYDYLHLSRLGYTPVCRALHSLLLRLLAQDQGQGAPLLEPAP
PAFAH2 FP inh – inhibitors of human PAFAH2. inhibition, % at 3.39 µM. 340,000 compounds, 0.99% hits. AID 492956. Q99487. recombinant PAFAH2, FP-rhodamine activity probe, fluorescence polarization;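 active means inhibition above the mean over all tested compounds plus 3 SD, cut at about 30% in these data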;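 further: inhibitors block probe labeling of enzyme so polarization drops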
UCH37 DUB inh – human UCH37 deubiquitinating enzyme inhibition. purified proteasome/UCH37, Ub-AMC cleavage fluorescence. inhibition, % (no concentration beside the values). 330,000 compounds, 0.33% hits. AID 588478;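 active means mean inhibition over replicate wells above about 20%, limit read from the data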
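Material: human UCH37 enzyme supplied as purified proteasome complex / Amount: 0.15 nM proteasome as dispensed / Buffer or medium: pH 7.4 Tris-HCl (50 mM) with ovalbumin, ATP-MgCl2, DTT / Times: preincubation 30 min, reaction 25 min, room temperature / Technique: AMC fluorescence from Ub-AMC cleavage, excitation 355 nm, emission 460 nm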
NR3A LBD binder – modulators (binders) of human NR3A ligand-binding domain; NR3A LBD differential scanning fluorimetry, Tm shift; 0% = protein alone, 100% = glycine-bound protein; Tm shift relative to glycine control, % at 25 µM; 340,000 compounds, 2.5% hits;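 active means melting temperature shift of at least 10% of the positive control shift, at one fixed dose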
pPAFAH inh – pPAFAH (human) enzyme inhibition | 330,000 compounds, 1.5% hits | inhibition, % at 3.39 µM | recombinant pPAFAH, FP-rhodamine probe fluorescence polarization | Q13093;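 active means inhibition above the mean inhibition across the screen plus 3 SD, cut at about 25% in these data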;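 further: inhibitors block binding of the rhodamine activity-based probe so polarization drops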
Of the large screens only hits and unclear results are named; the others gave an inactive call. Rows were chosen to be rich in hits. Some 4.8% of all compounds tested hit in one or more screens of this group.

O=C(/C=C/c1cn(CC(O)CN2CCCCC2)c2ccccc12)c1ccccc1 (centres undefined)	none (no result: pPAFAH inh)
CN(C)C(=S)N=c1ssc(=S)n1Cc1cccnc1	NR3A LBD binder 27 (no result: UCH37 DUB inh, pPAFAH inh)
O=C(O)c1cc(O)c2c(c1)[C@@H]([C@H]1c3cc(C(=O)O)cc(O)c3C(=O)c3c(O[C@@H]4O[C@H](CO)[C@@H](O)[C@H](O)[C@H]4O)cccc31)c1cccc(O[C@@H]3O[C@H](CO)[C@@H](O)[C@H](O)[C@H]3O)c1C2=O	pPAFAH inh 95.5 (no result: PAFAH1B2 inh, PAFAH1B3 inh, PAFAH2 FP inh)
Cc1ccc(N(CC(=O)NN=Cc2cc(C)n(-c3ccccc3C)c2C)S(C)(=O)=O)cc1	none (no result: PAFAH1B2 inh, PAFAH1B3 inh, PAFAH2 FP inh, NR3A LBD binder, pPAFAH inh)
CCC1Oc2ccccc2N(CC(=O)NC2CCCCC2C)C1=O (centres undefined)	NR3A LBD binder 15
COc1ccc(NS(=O)(=O)c2ccc(Cl)c(NC(=O)c3ccccc3F)c2)cc1	none
O=C(Cc1cccc2ccccc12)NN1C(=O)/C(=C\c2cccnc2)SC1=S	none
CC(C)(C)NC(=O)NC(=O)COC(=O)c1cccc(NS(=O)(=O)c2ccc(F)c(F)c2)c1	none
C=CCN1C(=O)/C(=C/c2ccc(O)cc2)S/C1=N/c1nccs1	NR3A LBD binder 20 (no result: UCH37 DUB inh)
CC(C)(C)c1ccc(NC(=O)COC(=O)c2ccc(NS(=O)(=O)c3ccc(F)c(F)c3)cc2)cc1	NR3A LBD binder 30, pPAFAH inh 31
CCNC(=S)NN=C(C)c1ccc(N2CCOCC2)cc1	none (no result: PAFAH1B2 inh, PAFAH1B3 inh, PAFAH2 FP inh, NR3A LBD binder, pPAFAH inh)
Cc1ccc(C=NN2CCN(Cc3ccccc3)CC2)s1	none (no result: PAFAH1B2 inh, PAFAH1B3 inh, PAFAH2 FP inh, NR3A LBD binder, pPAFAH inh)
COC(=O)c1ccc(C2c3c(n[nH]c3C)C(=O)N2c2ccc(C)cc2)cc1 (centres undefined)	NR3A LBD binder 34.8
C/C(=N\N1CCN(c2ccccc2)CC1)c1ccc(O)cc1	NR3A LBD binder 10 (no result: UCH37 DUB inh, pPAFAH inh)
COC(=O)Cn1c(=NC(=O)c2sc3ccccc3c2Cl)sc2cc(S(N)(=O)=O)ccc21	NR3A LBD binder 13 (no result: UCH37 DUB inh)
COc1ccc(NC(=O)c2cccs2)cc1	none
CCn1c(=S)sc2c(=O)n(CC(=O)Nc3ccc(Cl)cc3)c(C)nc21	NR3A LBD binder 15
CC(C)NS(=O)(=O)c1ccc(OCC(=O)N2CCN(c3ccccc3)CC2)cc1	none
O=C(N/N=C/c1cccc(O)c1)c1ccc(NC(=O)c2cccc([N+](=O)[O-])c2)cc1	NR3A LBD binder 27 (no result: UCH37 DUB inh)
O=C(COC(=O)CCOc1ccccc1)Nc1ncc(Cl)cc1Cl	none
O=CN/C=C/c1cccc(O)c1	NR3A LBD binder 14 (no result: UCH37 DUB inh, pPAFAH inh)
COc1cccc(C(=O)ON=C2CCS(=O)(=O)c3sccc32)c1	none (no result: PAFAH1B2 inh, PAFAH1B3 inh, PAFAH2 FP inh, NR3A LBD binder, pPAFAH inh)
O=C1S/C(=C\c2cccs2)C(=O)N1c1ccc(O)cc1	none
CC(=O)Nc1ccc(Nc2nc(-c3cc4ccccc4oc3=O)cs2)cc1	none (no result: pPAFAH inh)
CCC(Cc1ccccc1)=NNC(=O)CCn1nnc2ccccc21	none (no result: PAFAH1B2 inh, PAFAH1B3 inh, PAFAH2 FP inh, NR3A LBD binder, pPAFAH inh)
CCCOc1ccc(CCC(=O)NN=Cc2ccncc2)cc1	none (no result: PAFAH1B2 inh, PAFAH1B3 inh, PAFAH2 FP inh, NR3A LBD binder, pPAFAH inh)
Cc1ccc(COC(=O)CCc2nc3ccccc3c(=O)[nH]2)cc1	none
C(=C\c1ccco1)/c1ccc2ccccc2n1	pPAFAH inh 26 (no result: PAFAH1B2 inh, PAFAH1B3 inh, PAFAH2 FP inh)
COc1ccccc1CNC(=O)c1cc(-c2ccccc2)nn1CC1CC(c2cccnc2)=NO1 (centres undefined)	none
C=CCN1C(=O)/C(=C/c2ccc(O)cc2)SC1=Nc1nccs1	none (no result: PAFAH1B2 inh, PAFAH1B3 inh, PAFAH2 FP inh, NR3A LBD binder, pPAFAH inh)
Cc1c(O)cc2c(c1O)C(=O)CC(c1ccc(O)cc1)O2 (centres undefined)	pPAFAH inh 32.2
CCOC(=O)c1cc2nc(Nc3ccc(OC)cc3)sc2s1	NR3A LBD binder 15
CCOC(=O)c1c(C)[nH]c2ccc(O)cc12	NR3A LBD binder 26.2
Cc1ccc(N2NC(=O)/C(=C/c3ccc(-c4ccc(Cl)c(C(=O)O)c4)o3)C2=O)cc1C	none
O=C(Nc1cccc2ccccc12)c1ccc([N+](=O)[O-])o1	none
O=C(N/N=C/c1ccc(O)cc1)c1cc(-c2ccc3c(c2)OCO3)n[nH]1	NR3A LBD binder 28 (no result: UCH37 DUB inh)
O=C(COc1ccc(S(=O)(=O)Nc2ccccc2)cc1)NCc1ccncc1	pPAFAH inh 27
O=C(O)c1ccc(N=N/C(=N\Nc2ccc(C(=O)O)cc2)c2ccccc2)cc1	NR3A LBD binder 23.2, pPAFAH inh 27.2 (no result: UCH37 DUB inh)
COC(=O)[C@H]1Cc2c([nH]c3ccccc23)[C@H](c2ccccc2)N1	NR3A LBD binder 10
CC(=O)C(C[N+]1(C)CCCCC1)=NO	none (no result: PAFAH1B2 inh, PAFAH1B3 inh, PAFAH2 FP inh, NR3A LBD binder, pPAFAH inh)
N#Cc1c(NCCN)nc(-c2ccccc2)c2c1CCCC2	none
Cc1cccc(-c2cc(C(=O)NCc3ccccn3)c3ccccc3n2)c1	NR3A LBD binder 15.9
O=C(COC(=O)CC1CC2CCC1C2)Nc1cc([N+](=O)[O-])ccc1F (centres undefined)	PAFAH1B2 inh 42.3, PAFAH2 FP inh 49.0
O=C(O)c1ccc(-n2cccc2C=NNC(=O)c2cc3cc(Br)ccc3o2)cc1	none (no result: PAFAH1B2 inh, PAFAH1B3 inh, PAFAH2 FP inh, NR3A LBD binder, pPAFAH inh)
